Source: the array DNA melting data of Ke et al. (doi:10.1101/2024.01.08.574731)

What was measured:
[1] = folding enthalpy; higher = less favourable; fluorescence melt of hairpins on a sequencing array, two-state fit; conditions: sodium 0.088 M
Outline: (§1)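 Melting temperature and folding enthalpy were derived from bootstrapped two-state fits. The fitted temperatures were raised by 9.35 °C to agree with UV melts, and four replicates were combined by inverse variance. The underlying data were Cy3 fluorescence images of library hairpins, with annealed Cy3 and quencher oligos, on a sequenced MiSeq flow cell in 50 mM Na-HEPES pH 8.0, 25 mM NaCl, taken in 2.5 °C steps up to 60 °C, normalised to pre-quench Cy3 and to control constructs.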

[2] = melting temperature; fluorescence melt of hairpins on a sequencing array, two-state fit, raised by 9.35 °C to match UV melts; conditions: sodium 0.088 M
Outline: as §1

| Sequence | folding enthalpy [1] | Tm [2] |
| --- | --- | --- |
| GCGTTGCGAAAGCGTCGC (((..((....))..))) | -20.8 kcal/mol | 63.6 °C |
| GATTTACGAAAGTACATC (((.(((....))).))) | -19.9 kcal/mol | 35.6 °C |
| GACTCCGAAAGGAAGTC ((((((....))).))) | -28.8 kcal/mol | 52.4 °C |
| GGTCGTGGAAACACAACC (((.(((....))).))) | -27.6 kcal/mol | 42.5 °C |
| GGAGGCGAAAGCCGGTCC ((((((....)))..))) | -9.6 kcal/mol | 43.3 °C |
| GATCAATTCCTTGATC ((((((....)))))) | -35.3 kcal/mol | 45.4 °C |
| GGAATCGAAAGATTTTCC ((((((....)))..))) | -17.7 kcal/mol | 27.8 °C |
| GGTTTCGGAAACGGAATC (.((.((....)).)).) | -20.8 kcal/mol | 33.4 °C |
| GTCGAGGGAAACCTTGGC (.(.(((....))).).) | -21.8 kcal/mol | 36 °C |
| GTCCAGCGAAAGCTAGAC (((.(((....))).))) | -22.1 kcal/mol | 46.4 °C |
| GTTTGGGGAAACTCAGAC ((.((.(....).)).)) | -9.8 kcal/mol | 27 °C |
| GGTCATGGAAACATGACC (((((((....))))))) | -51.8 kcal/mol | 65.5 °C |
| GAATGTGGAAACACACTC ((.((((....)))).)) | -11.6 kcal/mol | 29.8 °C |
| GGTCTGTCGAAAGACACC (((..(((....)))))) | -11.4 kcal/mol | 30.5 °C |
| GCGGGGGGAAACCCTCGC (((.(((....))).))) | -38 kcal/mol | 61.6 °C |
| GGTCACGAAAGTGGACC ((((((....))).))) | -29 kcal/mol | 55.3 °C |
| GGTTTAGGAAACCAAACC (((((.(....).))))) | -22.9 kcal/mol | 37 °C |
| GCTAGCGAAAGCTTTAGC ((((((....)))..))) | -14 kcal/mol | 40.5 °C |
| GAGACCGAAAGGTGACTC ((((((....)))..))) | -13.8 kcal/mol | 35.6 °C |
| GTTGGGCGAAAGCCTAAC (((.(((....))).))) | -23.1 kcal/mol | 54.9 °C |
| GCCTTCGAAAGAACGGC ((((((....))).))) | -29.2 kcal/mol | 48.2 °C |
| GCTCCCGAAAGGGGCAGC ((((((....)))..))) | -12.5 kcal/mol | 49.8 °C |
| GTCCAGCCGAAAGGCGAC (((..(((....)))))) | -9.75 kcal/mol | 40.6 °C |

| Sequence | folding enthalpy [1] | Tm [2] |
| --- | --- | --- |
| GTCATCGAAAGATGAC ((((((....)))))) | -31.2 kcal/mol | 66.2 °C |
| GATCCGCGTCCGGATC ((((((....)))))) | -41.8 kcal/mol | 57.6 °C |
| GCTCCGCGAAAGCGCCGC ((..(((....)))..)) | -6.58 kcal/mol | 28.9 °C |
| GGTTAAACGAAAGTTACC (((..(((....)))))) | -14.3 kcal/mol | 32 °C |
| GCCTCACCGAAAGGTGGC (((..(((....)))))) | -8.02 kcal/mol | 48.9 °C |
| GATCCGCTTTCGGATC ((((((....)))))) | -40.4 kcal/mol | 57.8 °C |
| GGCATGGAAACATGCC ((((((....)))))) | -34.9 kcal/mol | 67.3 °C |
| GATTAGGGAAACCCAATC ((((.((....)).)))) | -22.4 kcal/mol | 31.3 °C |
| GATCACCAACGTGATC ((((((....)))))) | -41.6 kcal/mol | 53.8 °C |
| GCGCTCGAAAGAGTCCGC ((((((....)))..))) | -24.3 kcal/mol | 42.8 °C |
| GCGTGGCGAAAGCAGCGC (((..((....))..))) | -33.8 kcal/mol | 67.9 °C |
| GATCACACTAGTGATC ((((((....)))))) | -43.4 kcal/mol | 58.8 °C |
| GGTAACGAAAGTTTGACC ((((((....)))..))) | -19.4 kcal/mol | 28.9 °C |
| GACGGCGAAAGCCATGTC ((((((....)))..))) | -13.3 kcal/mol | 45.2 °C |
| CGCTCGGAAACGAATGCG ((((((....)))..))) | -23.3 kcal/mol | 45 °C |
| CTTGCGAAAGCAAG (((((....))))) | -16.9 kcal/mol | 58.8 °C |
| GCGGAGCGAAAGCTCGGC ((.((((....)))).)) | -17.8 kcal/mol | 65.1 °C |
| CGAAGACGGAAACGTTCG (((..(((....)))))) | -13.8 kcal/mol | 39 °C |
| GGTCTCGGAAACGGGACC ((((.((....)).)))) | -44 kcal/mol | 57.5 °C |
| GATCTGTCCCAGATC ((((((...)))))) | -33.6 kcal/mol | 49.5 °C |
| GGAGCCGAAAGGCCTCC ((((((....))).))) | -24.4 kcal/mol | 54.5 °C |
| GCAGGCGAAAGCCGATGC ((((((....)))..))) | -13.3 kcal/mol | 53.9 °C |
| GATCTCAAGAGAGATC ((((((....)))))) | -32.5 kcal/mol | 49.4 °C |

| Sequence | folding enthalpy [1] | Tm [2] |
| --- | --- | --- |
| CGGTTCCGGAAACGGCCG (((..(((....)))))) | -21 kcal/mol | 43.3 °C |
| GCCGAGCGAAAGCGCCGC ((.(.((....)).).)) | -12 kcal/mol | 41.9 °C |
| GTCCGTCGAAAGACCGAC (((.(((....))).))) | -21.5 kcal/mol | 42.8 °C |
| GTGGCACGAAAGTGTCAC (((.(((....))).))) | -42 kcal/mol | 67.2 °C |
| GTCTGGGGAAACCCAGAC (((((((....))))))) | -37.6 kcal/mol | 68.5 °C |
| GAGGCGCCGAAAGGCCTC (((..(((....)))))) | -13.3 kcal/mol | 44.3 °C |
| GGACCCCGAAAGGGTCC (((.(((....)))))) | -30.2 kcal/mol | 68 °C |
| GGATTCGGAAACAAATCC (((((.(....).))))) | -22.9 kcal/mol | 35.8 °C |
| GCGTTGTTACGC ((((....)))) | -23.2 kcal/mol | 54.3 °C |
| GATCAGCCGTCTGATC ((((((....)))))) | -43.6 kcal/mol | 51.6 °C |
| GCCCGACGAAAGTCAGGC (((.(((....))).))) | -31.8 kcal/mol | 57.3 °C |
| GAACGCGAAAGCGGTTTC ((((((....)))..))) | -10.8 kcal/mol | 41.9 °C |
| GCTATGCGAAAGCATTGC ((.((((....)))).)) | -30.2 kcal/mol | 60.3 °C |
| GTCGTAGGAAACTACGAC (((((((....))))))) | -43.6 kcal/mol | 63.3 °C |
| CGAAACGGAAACGTATCG (((.(((....))).))) | -30.8 kcal/mol | 42.6 °C |
| GCGAATAGTCGC ((((....)))) | -17.4 kcal/mol | 44.7 °C |
| GCTAGGCGAAAGCGTAGC ((((.((....)).)))) | -33 kcal/mol | 62.8 °C |
| CGTATTCGGAAACGAACG (((..(((....)))))) | -17.2 kcal/mol | 28.4 °C |
| GCGATGGCTCGC ((((....)))) | -19.2 kcal/mol | 47.8 °C |
| GGCCACGAAAGTGGTGCC ((((((....)))..))) | -12.7 kcal/mol | 49.9 °C |
| GATCAAGGGCTTGATC ((((((....)))))) | -34.6 kcal/mol | 46.7 °C |
| GATCTGTAGCCAGATC ((((((....)))))) | -34.1 kcal/mol | 48.6 °C |
| GCATAGCGAAAGCCGTGC (((..((....))..))) | -17.5 kcal/mol | 39.6 °C |

| Sequence | folding enthalpy [1] | Tm [2] |
| --- | --- | --- |
| GCAATGGGAAACTGTTGC ((((..(....)..)))) | -27.7 kcal/mol | 40.4 °C |
| GCCGGTGGAAACGTCGGC ((((..(....)..)))) | -42 kcal/mol | 52.3 °C |
| GTGTACGAAAGTAGGCAC ((((((....)))..))) | -16.5 kcal/mol | 32.8 °C |
| GATCCCGAAGGGGATC ((((((....)))))) | -19.7 kcal/mol | 65.5 °C |
| GCGGTTGGAAACAACTGC ((.((((....)))).)) | -46.5 kcal/mol | 55.6 °C |
| GCATCGCGAAAGCGCAGC ((..(((....)))..)) | -12.6 kcal/mol | 39.9 °C |
| GCATAGCGAAAGCGAAGC ((.(.((....)).).)) | -22.6 kcal/mol | 58.1 °C |
| CTCATGAAAATGAG (((((....))))) | -21.3 kcal/mol | 44.8 °C |
| GCGTGTGGAAACATGCGC (((..((....))..))) | -35.2 kcal/mol | 60.9 °C |
| GCGGTGAACCGC ((((....)))) | -30 kcal/mol | 61.1 °C |
| GCGGTGCGAAAGCGTCGC (((..((....))..))) | -32.6 kcal/mol | 65.1 °C |
| GCTCTGCGAAAGCACCGC ((..(((....)))..)) | -8.79 kcal/mol | 31.8 °C |
| GATCGGCGGTCCGATC ((((((....)))))) | -43.3 kcal/mol | 55.5 °C |
| GATCACGGGAGTGATC ((((((....)))))) | -37.6 kcal/mol | 68.5 °C |
| GTCGGCGGAAACGTCGGC (.((.((....)).)).) | -35.5 kcal/mol | 54 °C |
| GGCAGTGGAAACACTACC ((.((((....)))).)) | -29.7 kcal/mol | 43.4 °C |
| GCGGAGAACCGC ((((....)))) | -22.7 kcal/mol | 51.1 °C |
| GGTAACCGAAAGGTGACC (((.(((....))).))) | -36.3 kcal/mol | 55.4 °C |
| GGGTGGGGAAACCCGCCC (((.(((....))).))) | -33.6 kcal/mol | 67.3 °C |
| GGAGAAGGAAACCTCTCC (((((.(....).))))) | -28.6 kcal/mol | 37.7 °C |
| GATCACCGCGGTGATC ((((((....)))))) | -44.1 kcal/mol | 67.2 °C |
| GTGAGTGAAAACTCAC ((((((....)))))) | -37.7 kcal/mol | 59.1 °C |
| GAGGGCCCGAAAGGGCTC (((..(((....)))))) | -8.22 kcal/mol | 43.9 °C |
